Where “and” joins values, the source holds several entries; their conditions need not be identical. Identical values can stand only once.
Test system: HEK-293T
Assay: Multiplex assay against HEK293T
Format: toxicity, cell-based
Conditions: human, number of replicates 2
Summary of the method: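 Values for tubulin, mitochondrial-mass and membrane-permeability phenotypes are per cents of cells with healthy nuclei. These cells were identified by CellPathfinder machine-learning gating of live cells that had been stained at seeding with Hoechst33342, BioTracker Green Microtubule Cytoskeleton Dye, MitoTracker Red and Annexin V Alexa Fluor 680 and imaged on a CQ1 microscope at 37°C and 5% CO2 after compound addition. The gating first set Hoechst high-intensity objects apart from normal cells, then split normal cells into healthy, pyknosed or fragmented nuclei, and pyknosed cells into mitotic or apoptotic.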

[1] = 12 h, 1 µM, compound concentration 1 uM
[2] = 12 h, 10 µM, compound concentration 10 uM
[3] = 24 h, 1 µM, compound concentration 1 uM
[4] = 24 h, 10 µM, compound concentration 10 uM
[5] = 48 h, 1 µM, compound concentration 1 uM
[6] = 48 h, 10 µM, compound concentration 10 uM

## CSc1cc2c(cc1C(F)(F)F)N(C(=O)Nc1cccnc1)CC2
[1]
  Population Apoptotic (%): 48% and 46%
  Population Fragmented Nuclei (%): 2% and 3%
  Population Healthy Nuclei (%): 87% and 85%
  Population Hoechst High Intensity Objects (%): 4% and 5%
  Population Membrane Permeable-Phenotype (%): 4% and 3%
  Population Mitochondria Different-Phenotype (%): 9% and 18%
  Population Mitotic Cells (%): 51% and 53%
  Population Normal (%): 95% and 94%
  Population Pyknosed Nuclei (%): 10%
  Population Tubulin-Different-Phenotype (%): 41% and 47%
  Total Cell Count: 690 and 549
[2]
  Population Apoptotic (%): 51% and 43%
  Population Fragmented Nuclei (%): 5% and 2%
  Population Healthy Nuclei (%): 84%
  Population Hoechst High Intensity Objects (%): 5%
  Population Membrane Permeable-Phenotype (%): 3%
  Population Mitochondria Different-Phenotype (%): 5% and 14%
  Population Mitotic Cells (%): 48% and 56%
  Population Normal (%): 94%
  Population Pyknosed Nuclei (%): 9% and 12%
  Population Tubulin-Different-Phenotype (%): 39%
  Total Cell Count: 679 and 494
[3]
  Population Apoptotic (%): 25% and 42%
  Population Fragmented Nuclei (%): 5% and 4%
  Population Healthy Nuclei (%): 88% and 87%
  Population Hoechst High Intensity Objects (%): 6% and 5%
  Population Membrane Permeable-Phenotype (%): 2%
  Population Mitochondria Different-Phenotype (%): 3% and 6%
  Population Mitotic Cells (%): 74% and 57%
  Population Normal (%): 93% and 94%
  Population Pyknosed Nuclei (%): 5% and 8%
  Population Tubulin-Different-Phenotype (%): 27% and 31%
  Total Cell Count: 1189 and 774
[4]
  Population Apoptotic (%): 20% and 36%
  Population Fragmented Nuclei (%): 10% and 6%
  Population Healthy Nuclei (%): 85% and 87%
  Population Hoechst High Intensity Objects (%): 5% and 7%
  Population Membrane Permeable-Phenotype (%): 3% and 2%
  Population Mitochondria Different-Phenotype (%): 2% and 5%
  Population Mitotic Cells (%): 79% and 63%
  Population Normal (%): 94% and 92%
  Population Pyknosed Nuclei (%): 4% and 6%
  Population Tubulin-Different-Phenotype (%): 26% and 21%
  Total Cell Count: 1164 and 681
[5]
  Population Apoptotic (%): 5% and 7%
  Population Fragmented Nuclei (%): 14% and 9%
  Population Healthy Nuclei (%): 83% and 88%
  Population Hoechst High Intensity Objects (%): 9% and 10%
  Population Membrane Permeable-Phenotype (%): 6% and 4%
  Population Mitochondria Different-Phenotype (%): 0%
  Population Mitotic Cells (%): 94% and 92%
  Population Normal (%): 90% and 89%
  Population Pyknosed Nuclei (%): 2%
  Population Tubulin-Different-Phenotype (%): 14% and 17%
  Total Cell Count: 2977 and 1800
[6]
  Population Apoptotic (%): 5% and 6%
  Population Fragmented Nuclei (%): 20% and 12%
  Population Healthy Nuclei (%): 77% and 84%
  Population Hoechst High Intensity Objects (%): 9% and 7%
  Population Membrane Permeable-Phenotype (%): 7% and 6%
  Population Mitochondria Different-Phenotype (%): 0% and 1%
  Population Mitotic Cells (%): 94% and 93%
  Population Normal (%): 90% and 92%
  Population Pyknosed Nuclei (%): 1% and 2%
  Population Tubulin-Different-Phenotype (%): 11% and 13%
  Total Cell Count: 2869 and 1725

## CCN(CC)C/C=C/C(=O)Nc1cc2c(Nc3ccc(F)c(Cl)c3)ncnc2cc1OCC1CC1
[1]
  Population Apoptotic (%): 61% and 46%
  Population Fragmented Nuclei (%): 3% and 4%
  Population Healthy Nuclei (%): 79%
  Population Hoechst High Intensity Objects (%): 4% and 7%
  Population Membrane Permeable-Phenotype (%): 6% and 5%
  Population Mitochondria Different-Phenotype (%): 26% and 30%
  Population Mitotic Cells (%): 38% and 53%
  Population Normal (%): 95% and 92%
  Population Pyknosed Nuclei (%): 17% and 15%
  Population Tubulin-Different-Phenotype (%): 81% and 90%
  Total Cell Count: 435 and 525
[2]
  Population Apoptotic (%): 81% and 84%
  Population Fragmented Nuclei (%): 1% and 6%
  Population Healthy Nuclei (%): 68% and 69%
  Population Hoechst High Intensity Objects (%): 8% and 6%
  Population Membrane Permeable-Phenotype (%): 4% and 3%
  Population Mitochondria Different-Phenotype (%): 76% and 83%
  Population Mitotic Cells (%): 18% and 15%
  Population Normal (%): 91% and 93%
  Population Pyknosed Nuclei (%): 29% and 23%
  Population Tubulin-Different-Phenotype (%): 84% and 78%
  Total Cell Count: 283 and 298
[3]
  Population Apoptotic (%): 50%
  Population Fragmented Nuclei (%): 5% and 6%
  Population Healthy Nuclei (%): 81% and 84%
  Population Hoechst High Intensity Objects (%): 6% and 9%
  Population Membrane Permeable-Phenotype (%): 4% and 5%
  Population Mitochondria Different-Phenotype (%): 14% and 19%
  Population Mitotic Cells (%): 50% and 49%
  Population Normal (%): 93% and 90%
  Population Pyknosed Nuclei (%): 12% and 8%
  Population Tubulin-Different-Phenotype (%): 59% and 72%
  Total Cell Count: 687 and 743
[4]
  Population Apoptotic (%): 84% and 81%
  Population Fragmented Nuclei (%): 2% and 4%
  Population Healthy Nuclei (%): 47% and 45%
  Population Hoechst High Intensity Objects (%): 10%
  Population Membrane Permeable-Phenotype (%): 2% and 1%
  Population Mitochondria Different-Phenotype (%): 92% and 93%
  Population Mitotic Cells (%): 15% and 18%
  Population Normal (%): 89%
  Population Pyknosed Nuclei (%): 49%
  Population Tubulin-Different-Phenotype (%): 88% and 77%
  Total Cell Count: 274 and 323
[5]
  Population Apoptotic (%): 30%
  Population Fragmented Nuclei (%): 9%
  Population Healthy Nuclei (%): 84%
  Population Hoechst High Intensity Objects (%): 9% and 7%
  Population Membrane Permeable-Phenotype (%): 4% and 6%
  Population Mitochondria Different-Phenotype (%): 5% and 2%
  Population Mitotic Cells (%): 69%
  Population Normal (%): 90% and 92%
  Population Pyknosed Nuclei (%): 5% and 6%
  Population Tubulin-Different-Phenotype (%): 53% and 34%
  Total Cell Count: 1264 and 1265
[6]
  Population Apoptotic (%): 84% and 87%
  Population Fragmented Nuclei (%): 7% and 11%
  Population Healthy Nuclei (%): 32% and 33%
  Population Hoechst High Intensity Objects (%): 8% and 15%
  Population Membrane Permeable-Phenotype (%): 5% and 2%
  Population Mitochondria Different-Phenotype (%): 87% and 94%
  Population Mitotic Cells (%): 15% and 12%
  Population Normal (%): 91% and 84%
  Population Pyknosed Nuclei (%): 59% and 55%
  Population Tubulin-Different-Phenotype (%): 84% and 80%
  Total Cell Count: 396 and 360
